Values joined by “and” are separate entries in the source; they are usually repeats but may differ in a detail not shown here. Identical values can stand only once. Each block holds one molecule with its values, some of them ahead of it.
What was measured:
SULT1A1 [1] = target: T1, SULT1A1 (Homo sapiens, UniProt P50225); assay: Initial rate of 1-HP sulfonation by SULT1A1; assay type: biochemical
How it was run: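 Recombinant SULT1A1 at 1.0 nM dimer with MgCl2 5.0 mM and NaPO4 50 mM, pH 7.2, 25 ± 2 °C. Reactions started with PAPS: 2.0 μM saturates both sites, 0.30 μM only the first. Acceptor 8.0–200 nM. Product fluorescence read at λex 320 nm, λem 380 nm. […]. Duplicates; weighted least-squares fit in double-reciprocal form.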

SULT1A1 [2] = target: T1, SULT1A1; assay: Equilibrium binding of TAM and 1-HP to SULT1A1 forms E, E·PAP, E·
How it was run: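 Acceptor titrated into SULT1A1 (0.05–10 μM dimer) with PAP 0–500 μM, MgCl2 5.0 mM, NaPO4 (25 or 50 mM), pH 7.2, 25 ± 2 °C. Intrinsic fluorescence read at λex 290 nm, λem 345 nm. Free enzyme had no PAP; 0.50 mM PAP saturates both sites; singly bound form used 9.0 μM dimer with 9.0 μM PAP. Biphasic phases fitted separately. Triplicates averaged; least-squares single-site fit.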

SULT1A1 [3] = target: T1, SULT1A1; assay: Equilibrium binding of PAPS to SULT1A1; settings: for Kd: pH 7.2, 25 °C
How it was run: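 Human SULT1A1, codon-optimised, expressed in E. coli BL21(DE3) with a His/GST/MBP tag, then tag-cleaved. PAPS titrated into enzyme with MgCl2 5.0 mM and NaPO4 50 mM, pH 7.2, 25 ± 2 °C. Intrinsic fluorescence read at λex 290–295 nm, λem 345 nm. Dimer 0.05 μM for high-affinity Kd; 3.0 μM for first-site stoichiometry and low-affinity phase; 475 μM for full-site, at λex 297 nm. Triplicates averaged; single-site-per-dimer fit.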

SULT1A1 [4] = target: T1, SULT1A1; settings: PAP bound to SULT1A1, in favor of pore closure; cited from earlier work
SULT1A1 [5] = target: T1, SULT1A1; assay: Pre-steady-state PAPS binding; settings: for Kd: read-out: koff/kon
How it was run: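 Stopped-flow, excitation 290 nm, emission above 330 nm. Enzyme solution (MgCl2 5.0 mM, NaPO4, pH 7.2, 25 ± 2 °C) mixed 1:1 with PAPS solution. High-affinity site: 30 nM dimer. Low-affinity site: 2.0 μM dimer pre-equilibrated with PAPS, then mixed with higher PAPS. Pseudo-first-order; three curves per concentration (each 8–10 shots) at four PAPS levels. Single-exponential kobs; kon from slope, koff from intercept.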

SULT1A1 [6] = target: T1, SULT1A1; assay: Initial rate kinetics of TAM sulfation; assay type: biochemical
[7] = 1-HP as substrate, E·PAP form, [PAPS] 0.30 μM
[8] = acceptor binding to E (no nucleotide), pH 7.2, 25 °C
[9] = acceptor binding to E·(PAP)2 (TAM: PAP 0.50 mM; 1-HP: PAP 2.0 µM)
[10] = high-affinity PAPS binding site, pH 7.2, 25 °C
[11] = low-affinity PAPS binding site, dimer pre-equilibrated with PAPS

T1 sequence (P50225 whole entry): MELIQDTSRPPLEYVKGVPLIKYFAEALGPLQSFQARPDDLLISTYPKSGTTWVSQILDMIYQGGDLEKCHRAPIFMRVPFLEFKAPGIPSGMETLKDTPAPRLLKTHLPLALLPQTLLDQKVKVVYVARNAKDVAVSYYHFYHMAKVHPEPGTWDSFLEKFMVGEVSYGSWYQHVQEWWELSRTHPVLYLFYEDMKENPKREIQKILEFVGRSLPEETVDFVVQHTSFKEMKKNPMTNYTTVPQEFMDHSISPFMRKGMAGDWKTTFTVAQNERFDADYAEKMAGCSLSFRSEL

Compound: Oc1ccc2ccc3cccc4ccc1c2c34 [1-HP, 1-hydroxypyrene]
kcat (SULT1A1 [1]; 1-HP as substrate, E·(PAP)2 form, [PAPS] 2.0 μM): 1000 (60) s^–1
Km (SULT1A1 [1]; [7]): 0.041 µM
kcat (SULT1A1 [1]; [7]): 130 (20) s^–1
effect of PAPS occupancy on Km (SULT1A1 [1]; 1-HP sulfonation): not affected by PAPS occupancy
increase in kcat, doubly vs singly occupied enzyme (SULT1A1 [1]; 1-HP sulfonation): ~8 fold
increase in turnover of each subunit, doubly vs singly occupied enzyme (SULT1A1 [1]; 1-HP sulfonation): 4 times
Kd (SULT1A1 [2]; [8]): 8000 nM
Kd (SULT1A1 [2]; [9]): 25 nM

binding to SULT1A1 (SULT1A1 [3]; used in control titrations for inner-filter correction): does not bind SULT1A1
Compound: Nc1ncnc2c1ncn2[C@@H]1O[C@H](COP(=O)(O)O)[C@@H](O)[C@H]1O [AMP, Adenosine monophosphate]

Compound: Nc1ncnc2c1ncn2[C@@H]1O[C@H](COP(=O)(O)O)[C@@H](OP(=O)(O)O)[C@H]1O [PAP, 3′,5′-diphosphoadenosine]
isomerization equilibrium constant, Kiso (SULT1A1 [4]): 26

Kd (SULT1A1 [3]; high-affinity PAPS binding site, SULT1A1 0.05 μM dimer): 370 nM
difference in affinities (Kd) of the two PAPS binding sites (SULT1A1 [3]; low- vs high-affinity site): 81 fold
Kd (SULT1A1 [3]; low-affinity PAPS binding site, SULT1A1 3.0 μM dimer): 30000 nM
kon for the first site, aggregate value halved (SULT1A1 [5]; corrected for two subunits able to bind the first ligand): 1.0 μM^–1 s^–1
koff (SULT1A1 [5]; [10]): 0.70 (0.05) s^–1
kon (SULT1A1 [5]; [10]): 2.0 (0.1) μM^–1 s^–1
koff (SULT1A1 [5]; [11]): 29 (1) s^–1
kon (SULT1A1 [5]; [11]): 0.96 (0.01) μM^–1 s^–1
Kd (SULT1A1 [5]; high-affinity PAPS binding site): 370 nM
Kd (SULT1A1 [5]; low-affinity PAPS binding site): 30000 nM
Compound: Nc1ncnc2c1ncn2[C@@H]1O[C@H](COP(=O)(O)OS(=O)(=O)O)[C@@H](OP(=O)(O)O)[C@H]1O [PAPS, 3′-phosphoadenosine 5′-phosphosulfate]
PAPS binding stoichiometry at the high-affinity site (SULT1A1 [3]; SULT1A1 3.0 μM dimer (16Kd)): 1.1 ± 0.2 PAPS molecules per dimer and 1.1 ± 0.1 PAPS molecules per dimer

Kd (SULT1A1 [2]; [8]): 670 nM
Kd (SULT1A1 [2]; [9]): 680 nM and 650 nM
stoichiometry of binding to E and E·(PAP)2 (SULT1A1 [2]; SULT1A1 10 μM dimer, PAP 0 or 0.50 mM): 2.0 ± 0.1 TAM bound per SULT1A1 dimer
ratio of Km for the singly and doubly occupied enzyme (SULT1A1 [6]): 23
Compound: CC/C(=C(\c1ccc(O)cc1)c1ccc(OCCN(C)C)cc1)c1ccccc1 [TAM, 4-hydroxytamoxifen]

Source: PMC4230322 (Biochemistry, 2014)
